Source: publication PMC11931292 (Drug Design, Development and Therapy, 2025)

How the values were obtained:
BCG within RAW264.7 = test: Intracellular inhibition, CFU assay in infected RAW264.7 cells; assay type: cell-based; details: 0.047 μg/mL drug, 72 hours, BCG MOI 1
In short: (§1)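 RAW264.7 macrophages were seeded at 1×10⁶ cells/well in 12-well plates and infected at MOI 1, for 24 h with BCG or 4 h with H37Rv. Cells were exposed to 0.047 μg/mL free drug or nanoparticles with equivalent drug for 72 h, washed three times with PBS, and lysed 10 min in PBS with 0.03% SDS. Lysates were serially diluted in 7H9, plated on 7H11, and CFU counted after 21 days at 37°C (three replicates).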

[1] = Organ toxicity: H&E histology and serum biochemistry; assay type: in vivo, SD rats; details: fourth day after injection
In short: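 On day 4 after injection, animals were euthanised. Heart, kidneys, liver, lungs and spleen were excised, rinsed in saline to remove blood, fixed in 4% paraformaldehyde for 72 h, and stained with hematoxylin and eosin.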

H37Rv within RAW264.7 = test: Intracellular inhibition, CFU assay in infected RAW264.7 cells; assay type: cell-based, Mycobacterium tuberculosis; details: 0.047 μg/mL drug, 72 hours, H37Rv MOI 1
In short: as §1

[2] = Pharmacokinetics study, single intravenous injection; assay type: in vivo, Sprague-Dawley (SD) rats; details: SD rats, single i.v. 10 mg/kg
In short: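 Male SD rats (180–220 g) were randomised to free drug or one of two nanoparticle formulations and anaesthetised with i.p. 2% sodium pentobarbital (3mg/100g). Each got a single i.v. dose of 10 mg/kg drug-equivalent. Blood was drawn by orbital bleeding at set times. Plasma was deproteinised with acetonitrile and centrifuged, and the supernatant was assayed by HPLC (C18, 30°C, 335 nm). Cmax, Tmax, t1/2, MRT and AUC0–∞ were derived.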

In vitro drug release = assay type: physicochemical; details: within 9 hours

Compound: CO[C@H]1/C=C/O[C@@]2(C)Oc3c(C)c(O)c4c(O)c(c(/C=N/N5CCN(C6CCCC6)CC5)c(O)c4c3C2=O)NC(=O)/C(C)=C\C=C\[C@H](C)[C@H](O)[C@@H](C)[C@@H](O)[C@@H](C)[C@H](OC(C)=O)[C@@H]1C [RPT, Rifapentine]
- Intracellular antibacterial activity (CFU) (BCG within RAW264.7): exhibited inhibitory effects
- H&E histology of heart, spleen, liver, lungs and kidneys [1]: no discernible abnormalities
- Intracellular antibacterial activity (CFU) (H37Rv within RAW264.7): exhibited inhibitory effects
- Time the drug persisted in the system [2]: 2 days
- Cumulative release (initial burst release) (In vitro drug release): approximately 90.73%
